CR mimetic SO: reduction of superoxide in aged yeast, primary screen, HTS; AID 2690, 2010; S. cerevisiae aged cells, superoxide DHE fluorescence; stronger effect = lower value; superoxide response (% of plate mean), % at 10 µM; hit rate 0.18% among 330,000;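 active = superoxide response under a set limit, about three screen SD below normal, cut at about 65% in these data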;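 also: yeast aged for seven days with compound at 30 °C before DHE staining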
T cell HTS: modulators of CD8 T cell-vesicle binding, primary screen, mouse 2C CD8+ T cells, flow cytometry; 2C CD8+ T cell-vesicle binding; stronger effect = lower value; response (vesicle binding), % at 7 µM; hit rate 0.068% among 330,000; AID 2052, 2009;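 active = response, share of CD8 T cells binding vesicles, and their 90th percentile fluorescence all below set limits, cut at about 80% in these data, passing the limit was not always enough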;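 also: values below 100% mean blocked vesicle binding to the CD8+ T cells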
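Material: murine 2C transgenic CD8+ T lymphocytes / Also added: QL9-peptide-loaded Drosophila micro-vesicles bearing Ld, ICAM-1 and B7-1 / Schedule: binding step 1.5 h, 37 °C, antibody labelling 20 min, ice / Signal: flow cytometry, PE anti-B7-1 (FL2) versus Alexa647 anti-CD8 (FL8), PFA-fixed / Evaluation: percent CD8+ FL2 mean versus row control / Benchmarks: naked versus QL9-loaded vesicles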
proKLK7 act: proKLK7 zymogen activators, primary screen, biochemical, fluorescence intensity; Kallikrein-7 (Homo sapiens), P49862; purified proKLK7, EDANS-DABCYL substrate fluorescence; 100% is mature enzyme control, 0% vehicle; activation, % at 7 µM; hit rate 0.9% among 370,000; AID 652039, 2013;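 active = activation above the mean of all tested compounds plus 3 SD, computed per campaign excluding outliers beyond control limits, cut at about 13% in these data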
Target sequence (P49862 whole entry, looked up): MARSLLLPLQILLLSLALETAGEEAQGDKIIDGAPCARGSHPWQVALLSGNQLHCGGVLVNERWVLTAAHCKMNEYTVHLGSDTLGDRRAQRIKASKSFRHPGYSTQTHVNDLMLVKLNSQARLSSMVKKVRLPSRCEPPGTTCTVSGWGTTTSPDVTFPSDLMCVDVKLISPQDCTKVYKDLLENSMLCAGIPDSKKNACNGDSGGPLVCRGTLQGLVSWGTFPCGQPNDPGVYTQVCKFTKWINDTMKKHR
V-ATPase pHluor: regulators of yeast V-ATPase proton pumping, primary screen, pHLuorin cytosolic pH fluorescence | hit rate 0.37% among 350,000 | S. cerevisiae | response, % at 10 µM; in the data active = response mostly above about 7.3%, no sharp cut-off; inactive = mostly below about 5.4%; also: actives read high
Rce1 inh: yeast Rce1p protease inhibitors, primary screen, biochemical, fluorescence, cell-free homogeneous | yeast membranes, quenched prenylated peptide cleavage fluorescence | hit rate 0.27% among 290,000 | CAAX prenyl protease 2 (Saccharomyces cerevisiae (strain ATCC 204508 / S288c)), Q03530 | calls only;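 active = fall in fluorescence gain of 50% or more versus controls, with final raw signal at or below 3038400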
Target sequence (Q03530 whole entry, looked up): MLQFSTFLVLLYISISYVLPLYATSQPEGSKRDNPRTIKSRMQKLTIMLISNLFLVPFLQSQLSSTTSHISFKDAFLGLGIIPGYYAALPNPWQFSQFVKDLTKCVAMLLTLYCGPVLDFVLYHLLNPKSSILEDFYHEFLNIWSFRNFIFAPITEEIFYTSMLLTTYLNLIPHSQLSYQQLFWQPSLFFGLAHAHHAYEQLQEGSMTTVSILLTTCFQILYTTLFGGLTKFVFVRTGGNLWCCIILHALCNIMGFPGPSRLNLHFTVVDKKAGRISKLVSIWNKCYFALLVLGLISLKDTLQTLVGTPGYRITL
beta cell repl: inducers of MIN6 beta-cell proliferation, primary screen, ATP luminescence, uHTS; proliferation, % at 10 µM; AID 2380, 2010; MIN6 cells proliferation, ATPlite luminescence, 48 h; cells starved in 0.2% serum; 100% = growth in 10% serum; hit rate 0.29% among 330,000;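 active = compounds whose signal lies at least 3.5 SD above the mean of all wells on their plate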
V-ATPase pH SP: yeast V-ATPase proton pumping modulators, confirmation, S. cerevisiae, pH-sensitive GFP, second cherry-pick; shares compounds with V-ATPase pHluor; hit rate 2% among 980; response, % at 10 µM; S. cerevisiae pHLuorin cytosolic pH, V-ATPase proton transport; in the data active = response above about 24%
KLK7 act conf: proKLK7 zymogen activators, confirmation, biochemical, fluorescence intensity, triplicate | shares compounds with proKLK7 act | activation, % at 7 µM | purified proKLK7, EDANS-DABCYL substrate fluorescence; scaled: vehicle 0, mature enzyme 100 | hit rate 68% among 3,200;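 active = activation, as change over the incubation, above the mean of all tested compounds plus 3 SD, cut at about 13% in these data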
EDANS-DABCYL int: EDANS-DABCYL substrate optical interference, artefact control for kallikrein-7 zymogen activator project, biochemical, fluorescence intensity, high throughput; shares compounds with proKLK7 act; no enzyme, 4 h; solvent 0%, active enzyme control 100%; activation, % at 7 µM; hit rate 80% among 3,200; AID 686952, 2013;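 active = activation above the all-compound mean plus 3 SD, ignoring values outside control-based bounds, cut at about 4.8% in these data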;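 also: value is the 4 h activation minus the activation read at time zero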
EDANS interf: EDANS fluorescence interference in dose response, no enzyme; EC50, µM; EDANS-DABCYL peptide fluorescence interference; hit rate 20% among 250; shares compounds with proKLK7 act;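 active = compounds that raise the fluorescence signal in this interference counterscreen, with EC50 at or below 10 µM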;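 also: intact quenched peptide substrate alone read at 355 nm excitation and 520 nm emission; signal is fluorescence gain from T0 to T4 after four hours at room temperature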
A number is an active result; - = inactive; . = no result shown; ! = repeats disagree. In the library only some 1.9% were active in any assay of this set; here they are far more common.

SMILES | CR mimetic SO | T cell HTS | proKLK7 act | V-ATPase pHluor | Rce1 inh | beta cell repl | KLK7 act conf | EDANS-DABCYL int | others
COc1cccc(N2C(=O)NC(=O)/C(=C/c3ccc4c(c3)Cc3ccccc3-4)C2=O)c1 | - | - | - | - | - | - | . | .
C[C@@]12N[C@@H](Cc3ccccc31)c1ccccc12 | - | - | - | - | - | - | . | .
Cc1ccc(C2(O)CCN3CCCCC32)cc1 (centres undefined) | - | - | - | 12 | - | - | . | . | V-ATPase pH SP=-
COP(=O)(OC)OC=C(Cl)Cl | . | . | - | . | . | . | . | .
Cc1cc(=O)oc2cc3c(cc12)CCCN3 | - | - | 60 | - | - | - | 66 | 63
Cc1[nH]nc2ccc(-c3cncc(OC[C@@H](N)Cc4c[nH]c5ccccc45)c3)cc12 | . | . | . | - | . | . | . | .
O=c1[nH]c(=S)n(Cc2ccc(F)cc2)c(O)c1C=NCC1CCCO1 (centres undefined) | - | - | - | - | - | - | . | .
O=C1NCN(c2ccccc2)C12CCN(C(c1ccccc1OC(F)(F)F)c1nnnn1-c1ccc3c(c1)OCCO3)CC2 (centres undefined) | . | . | - | . | . | . | . | .
COc1ccc(NC(=S)N2Cc3ccccc3-n3nncc3C2)c(OC)c1 | . | . | - | - | . | . | . | .
[N-]=[N+]=NCCN1CCC(O)CCC1=O (centres undefined) | - | - | - | 26 | - | - | . | . | V-ATPase pH SP=-
O=c1ccc2cc(O[C@@H]3O[C@H](CO)[C@@H](O)[C@H](O)[C@H]3O)c(O)cc2o1 | . | . | 53 | - | . | . | 67 | 71
COC(=O)C1=C(c2ccc(-c3ccccc3)c(F)c2)C[C@@H]2CC[C@H]1N2C(=O)NCCCOC(C)C | - | - | - | - | . | - | . | .
CN(C)[C@@H]1C(=O)C(C(N)=O)=C(O)[C@@]2(O)C(=O)C3=C(O)c4c(O)ccc(Cl)c4[C@@](C)(O)[C@H]3C[C@@H]12 | - | - | 13 | - | - | . | 37 | 35
CCN(CC)c1ccc(N=Cc2c(O)n(Cc3ccccc3)c(=O)[nH]c2=O)cc1 | - | - | - | 46! | - | - | . | . | V-ATPase pH SP=-
Cn1c(O)c(/C=C2\C=c3ccccc3=NC2=O)c(=O)n(C)c1=O | - | - | 13 | - | - | - | 14 | 12
Cc1cc(C(=O)C[N+]23CCN(CC2)CC3)c(C)n1-c1ccc(Br)cc1 | - | - | - | 9.2 | - | - | . | . | V-ATPase pH SP=-
N/C(=N/[N+](=O)[O-])N1CCN(C(=O)c2ccc(Cl)cc2)CC1 | - | - | - | - | - | - | . | .
COCCNCCOc1ccc(C(C)(C)c2ccccc2)cc1 | - | - | - | 12 | - | - | . | . | V-ATPase pH SP=-
Cc1cc(OCC(=O)N2CCC(C(=O)O)CC2)c2c3c(c(=O)oc2c1)CCC3 | - | - | 19 | - | . | - | 13 | 16
CC[C@@]1(O)C(=O)OCc2c1cc1n(c2=O)Cc2cc3c(NC(=O)CN)cccc3nc2-1 | - | . | 350 | - | - | - | 109 | 99
CN1C[C@H](CO)C=C2c3cccc4[nH]cc(c34)C[C@H]21 | - | - | 39 | - | - | - | 30 | 25 | EDANS interf=-
Cc1ccc(Cn2cc(C=O)c(-c3ccc(C)cc3)n2)cc1 | - | - | - | - | - | - | . | .
C=CCN1CCc2cccc3c2[C@H]1Cc1ccc(O)c(O)c1-3 | - | - | - | - | - | - | . | .
CC(=O)Nc1cc(C(=O)N2CCC3(CC2)OCCO3)ccc1S(=O)(=O)c1ccc(Cl)cc1 | - | . | - | 8.8 | - | - | . | . | V-ATPase pH SP=-
O=c1[nH]c(=S)n(Cc2ccc(F)cc2)c(O)c1/C=N/N1CCCCC1 | - | - | 14 | - | - | - | - | -
SMILES | CR mimetic SO | T cell HTS | proKLK7 act | V-ATPase pHluor | Rce1 inh | beta cell repl | KLK7 act conf | EDANS-DABCYL int | others
CC(=O)N1CCC2(CC1)CC(=O)c1cc(OCC(=O)N3CCN(C)CC3)ccc1O2 | - | - | 42 | - | - | - | 63 | 68
C=CCn1c(O)c(C(C)=Nc2ccc(N(CC)CC)cc2)c(=O)[nH]c1=O | - | - | - | - | - | - | . | .
CN(C)[C@@H]1C(=O)C(C(N)=O)=C(O)[C@@]2(O)C(=O)C3=C(O)c4c(O)cccc4[C@@](C)(O)C3C[C@@H]12 (some centres undefined) | - | - | - | - | - | - | . | .
COc1c(C)cc(C(=O)C2CCCN(Cc3cccc(C)n3)C2)cc1C (centres undefined) | - | - | - | 9.2 | - | - | . | . | V-ATPase pH SP=-
COc1ccc(CN2C(=O)NC(=O)/C(=C\c3ccco3)C2=O)cc1 | - | - | - | - | - | - | . | .
Fc1ccc(C[n+]2c(-c3ccccc3)cc(-c3ccccc3)cc2-c2ccccc2)cc1 | - | - | - | . | - | - | . | .
O=C(CNC(=O)OCc1ccccc1)NC(Cc1ccccc1)P(=O)(Oc1ccccc1)Oc1ccccc1 (centres undefined) | . | . | - | . | . | . | . | .
COC(=O)C(C)Oc1cc(C)cc2oc(=O)c3c(c12)CCC3 (centres undefined) | - | - | 16 | - | - | - | - | 12
O=C(Nc1ccccc1)c1c(O)[nH]c(=S)[nH]c1=O | - | - | - | 13 | - | - | . | . | V-ATPase pH SP=-
CC(C)[C@H]1C(=O)N2CCC[C@H]2[C@]2(O)O[C@](NC(=O)[C@@H]3C=C4c5cccc6[nH]cc(c56)C[C@H]4N(C)C3)(C(C)C)C(=O)N12 | - | - | . | - | - | - | . | .
O=C(c1cc2c(s1)-c1ccccc1OC2)N1CCC2(CC1)OCCO2 | - | - | 50 | - | - | - | 63 | 75
COc1ccc(CN2C(=O)C(CC(=O)NCc3ccco3)CC(C(=O)N(C)C)=C2C)cc1 (centres undefined) | . | . | - | - | . | . | . | .
CC(=O)N1CCC2(CC1)CC(=O)c1cc(OCC(=O)N3CCC4(CC3)OCCO4)ccc1O2 | - | - | 36 | - | - | - | 70 | 65
CCCc1cc(=O)oc2cc(OCC(=O)N3CCC(C(=O)O)(c4ccccc4)CC3)ccc12 | - | - | - | - | . | - | . | .

Source: PubChem (several laboratories)
